Screens as filed in PubChem BioAssay.
Sampled rows, rich in hits. Any-hit rate of the full collection: about 0.79%.
Rin1-Abl PPI inh: inhibitors of human Rin1-Abl protein interaction; inhibition, % at 7.35 µM; AID 588664; TR-FRET Rin1/Abl binding, biochemical; P00519+Q13671; actives 0.4% (n = 360,000); in the data active means inhibition above about 5%, passing the limit was not always enough
PKA-R2B act: PKA-R2B complex activation | AID 504700 | P22694+P31323 | actives 0.079% (n = 340,000) | activation, % at 11.4 µM | PKA-R2B holoenzyme dissociation, Cy5-IP20 fluorescence polarization; R2B truncated from residue 108, S112A mutant; 0% DMSO only, 100% 113 µM cGMP;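 active means activation above a cutoff set at the mean over all compounds plus 3 SD, cut at about 18% in these data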;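 further: higher means more holoenzyme dissociation and a rise in polarization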
UCH37 inh: inhibitors of human deubiquitinating enzyme UCH37. Q9Y5K5. inhibition, % (test concentration not listed). purified proteasome/UCH37, Ub-AMC cleavage fluorescence. actives 0.33% (n = 330,000);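 active means mean inhibition over replicate wells above about 20%, limit read from the data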;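 further: 0% = compound-free wells with enzyme and 100% = wells lacking proteasome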
Target sequence (Q9Y5K5 whole entry, looked up): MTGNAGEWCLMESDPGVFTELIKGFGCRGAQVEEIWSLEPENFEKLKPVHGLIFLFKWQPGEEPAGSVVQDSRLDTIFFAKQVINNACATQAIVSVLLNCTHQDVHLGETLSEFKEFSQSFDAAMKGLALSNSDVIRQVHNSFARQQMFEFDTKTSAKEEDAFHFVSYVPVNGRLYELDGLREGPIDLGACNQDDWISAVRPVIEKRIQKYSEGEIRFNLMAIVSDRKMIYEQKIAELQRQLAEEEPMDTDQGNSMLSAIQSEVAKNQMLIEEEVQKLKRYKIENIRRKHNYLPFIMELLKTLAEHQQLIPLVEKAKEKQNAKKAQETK
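Assay system: Proteasome-bound UCH37. Buffer or medium: pH 7.4 Tris-HCl (50 mM) with ovalbumin, ATP-MgCl2, DTT. Incubation: 30 min preincubation with enzyme, 25 min cleavage at room temperature. Measured by: fluorescence, ex 355 nm, em 460 nm. Read-out basis: percent inhibition. Control set: wells without proteasome as full block, compound-free enzyme plus substrate as uninhibited.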
PKA-R1A activ: PKA-R1A complex activation; actives 0.083% (n = 340,000); P00514+P68181; activation, % at 11.4 µM; PKA-R1A dissociation, Cy5-IP20 fluorescence polarization; scaled: DMSO 0%, 113 µM cGMP 100%;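 active means percent activation above the mean of all tested compounds plus 3 SD, cut at about 19% in these data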;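 further: higher means more PKAc released from R1A so a rise in polarization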
Rin1 Abl conf: Rin1-Abl interaction inhibition confirmation; shares compounds with Rin1-Abl PPI inh; TR-FRET Rin1-Abl binding, purified proteins; inhibition, % at 7.35 µM; actives 49% (n = 1,300); AID 602124
GFP quencher: GFP fluorescence interference artifact | actives 8.5% (n = 1,300) | inhibition, % at 6.75 µM | shares compounds with Rin1-Abl PPI inh | inhibitors/quenchers counterscreen;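 further: ABL1-eGFP fusion protein alone without its partner RIN1-SBP; 0% = protein with vehicle and 100% = wells lacking protein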
GFP quench dose: quenches GFP in dose response, Rin1-Abl counter-screen. GFP fluorescence interference/quenching counterscreen. 230 tested, under 10 active. AID 602182. shares compounds with Rin1-Abl PPI inh. IC50, µM; call rule not given here;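 further: ABL1-eGFP fusion protein alone without its RIN1 binding partner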
The depositor's hits bear a star; · = not tested or not shown. Unless noted, no stated cut-off is given here; in the data, active means inhibition above about 6.5%; inactive means the rest.

SMILES | Rin1-Abl PPI inh | PKA-R2B act | UCH37 inh | PKA-R1A activ | Rin1 Abl conf | GFP quencher | others
CC1(C(=O)NS(=O)(=O)c2ccc(C#N)cc2)CCN1C(=O)c1cccc(F)c1 (stereo not given) | -2.4 | · | · | · | · | ·
CSc1nc2c(c(=O)[nH]c(=O)n2C)n1Cc1ccccc1Cl | -3.0 | -3.9 | 1.4 | 4.9 | · | ·
Cc1ccc2cc(C=NNC(=O)[C@H](C)NC(=O)OC(C)(C)C)c(Cl)nc2c1 | · | · | 1.8 | · | · | ·
Cc1ccc(C(=O)NC(C)c2ccc(-n3ccnc3)cc2)cc1S(=O)(=O)N1CCOCC1 (stereo not given) | 11.2* | -3.4 | 4.9 | -10.8 | 16.4* | 0.3
CS(=O)(=O)c1cccc(S(=O)(=O)N2CCN(c3ccccn3)CC2)c1 | 0.9 | -10.8 | 2.0 | -10.4 | · | ·
S=C(NCCN1CCOCC1)N/N=C/c1cccs1 | -1.8 | -0.2 | · | -3.3 | · | ·
COc1ccc(CN2CCC(Oc3ccc(C(=O)N4CCCCC4)cc3)CC2)cc1C | 14.7* | 7.4 | 2.7 | -5.7 | 10.5* | -2.5
CCN1C(=O)CC(n2c(C)nc3ccccc32)C1=O (stereo not given) | 7.9* | -11.2 | -0.5 | -1.7 | -1.1 | -0.8
Cc1ccc(NC(=S)N(CCCN2CCOCC2)Cc2cccnc2)cc1C | 12.4* | 1.6 | 1.1 | -8.2 | -1.6 | -1.0
C[C@@H]1CN([C@@H](C)CO)C(=O)CCCn2nncc2CO[C@@H]1CN(C)S(=O)(=O)c1cccc(F)c1 | 13.6* | -2.2 | · | -3.0 | -0.9 | 0.2
Oc1cccc(/C=N/NC(=S)NCCN2CCOCC2)c1O | 5.7* | 4.2 | · | 0.5 | -0.1 | -2.7
NNC(=O)c1oc2nc(-c3ccco3)cc(-c3ccco3)c2c1N | -1.6 | · | 11.5 | · | · | ·
Cc1[nH]n(-c2ccccc2)c(=O)c1C(c1cccc([N+](=O)[O-])c1)c1c(C)[nH]n(-c2ccccc2)c1=O | 9.1* | 3.1 | 4.2 | -5.7 | 0.0 | -1.0
CN1CCN(c2ccc(CNC(=O)C3Cc4c(-c5cccc(F)c5)ccnc4O3)cc2)CC1 (stereo not given) | 6.5* | · | · | · | 4.7 | 0.7
COc1cccc(N2CC(C(=O)Nc3ccc(F)cc3)CC2=O)c1 (stereo not given) | 0.7 | -0.3 | 0.4 | -11.4 | · | ·
O=C(NCc1ccccc1)C1Cc2c(-c3cccc(F)c3)ccnc2O1 (stereo not given) | 0.1 | · | · | · | · | ·
CNCc1ccccc1Sc1ccc(O)c(O)c1 | 11.9* | -1.9 | 1.5 | -1.7 | 6.4* | 0.4
COc1ccc(O)c(C(c2c(C)[nH][nH]c2=O)c2c(C)[nH][nH]c2=O)c1 | 22.2* | -6.9 | · | 1.5 | -0.3 | -1.2
O=C(O)C1CC(c2ccccc2)=NO1 (stereo not given) | 2.3 | 0.9 | 5.4 | -3.7 | · | ·
COc1ccc(-c2nn(-c3ccccc3)cc2C(=O)Nc2cccc(S(=O)(=O)NC3=NCCC3)c2)cc1 | 1.6 | -2.5 | -3.1 | 6.9 | · | ·
COc1cc(NC(=O)c2ccc(Br)o2)ccc1NC(=O)c1ccccc1Cl | 9.4 | 5.1 | 4.4 | 4.1 | · | ·
CC1CCCN(C(=O)CN2C(=O)c3ccccc3C2=O)C1 (stereo not given) | -3.7 | -9.0 | 3.8 | -8.6 | · | ·
COc1ccc(C(=O)Nc2ccc(O)cc2C(=O)O)cc1 | 10.9* | 0.1 | 2.4 | -3.0 | 9.8* | 1.8
O=C(C1CCN(c2nnc(N3CCCC3=O)s2)CC1)N1CCN(Cc2ccc3c(c2)OCO3)CC1 | 10.2* | 16.8 | -2.1 | 10.7 | 4.7 | -0.6
Cc1cccc(N/C=C/C(=O)c2ccc(Cl)cc2)c1 | -1.0 | -5.0 | 1.3 | 3.8 | · | ·
CN(C)c1cccc(C(=O)n2cc(C(=O)c3cc(F)ccc3O)cn2)c1 | -0.1 | -8.4 | -31.3 | -1.9 | · | ·
